STEP block – STEP (human) phosphatase inhibition | inhibition, % at 20 µM | P54829 | 0.25% of 360,000 active | recombinant STEP, OMFP fluorogenic substrate, fluorescence;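 active = inhibition at 20 µM, scaled per plate between control wells, above about 37%, limit read from the data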;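 note: 0% = DMSO with enzyme and substrate and 100% = substrate only without enzyme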
Target sequence (P54829 whole entry, looked up): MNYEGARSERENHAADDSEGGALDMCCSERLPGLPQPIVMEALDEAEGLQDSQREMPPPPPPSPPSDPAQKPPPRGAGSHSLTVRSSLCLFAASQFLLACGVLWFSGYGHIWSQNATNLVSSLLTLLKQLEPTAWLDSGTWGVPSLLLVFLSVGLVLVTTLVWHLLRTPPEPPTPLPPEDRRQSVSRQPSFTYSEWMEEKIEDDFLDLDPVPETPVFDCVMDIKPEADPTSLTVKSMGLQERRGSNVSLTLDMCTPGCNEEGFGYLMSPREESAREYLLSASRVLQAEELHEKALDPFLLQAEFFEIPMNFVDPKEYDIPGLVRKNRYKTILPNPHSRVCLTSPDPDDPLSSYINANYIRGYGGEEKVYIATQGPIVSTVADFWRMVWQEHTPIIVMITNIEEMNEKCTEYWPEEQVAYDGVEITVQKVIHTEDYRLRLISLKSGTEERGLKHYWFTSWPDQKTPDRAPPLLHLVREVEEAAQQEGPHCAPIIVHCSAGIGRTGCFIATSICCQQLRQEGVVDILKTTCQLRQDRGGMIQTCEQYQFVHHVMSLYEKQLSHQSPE
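Material: STEP (striatal-enriched tyrosine phosphatase) enzyme, cell-free; Compound dosing: 20 µM single dose in 1% DMSO; Technique: fluorescence read at 480 nm ex / 540 nm em; Times: reaction 20 min, ambient temperature; Medium: 50 mM Bis-Tris pH 6.0 with 2.5 mM DTT and 0.005% Tween 20; Also added: OMFP at 25 µM.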
DNMT1 block – DNMT1 (human) enzyme inhibition. P26358. DNMT1 molecular beacon, Hinp1I cleavage, fluorescence. inhibition (reported as % activation of signal), % at 10 µM. 0.83% of 360,000 active. AID 588458; in the data active = inhibition above about 50%
LMPTP block – LMPTP (human) inhibition. recombinant LMPTP-A, OMFP fluorogenic substrate, fluorescence intensity. 0.22% of 360,000 active. inhibition, % at 20 µM. P24666. AID 651560;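 active = compounds that cut the enzyme signal by at least half of the control window in the single-dose screen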;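 note: plate controls were DMSO wells with enzyme plus substrate for no effect and substrate without enzyme for full effect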
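Test system – LMPTP-A enzyme · Amount – LMPTP-A at 0.625 nM final in the reaction · Buffer or medium – Bis-Tris pH 6.0, DTT, detergent · Reagent – OMFP 400 µM · Doses – single 20 µM dose · Schedule – reaction 50 min, room temperature, dark · Detection – fluorescence intensity of OMFP turnover product · Evaluation – percent inhibition versus substrate-only and uninhibited controls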
HKDC1 inhibitor – blocks human hexokinase HKDC1 activity | 0.16% of 340,000 active | recombinant HKDC1, G6PDH/diaphorase resazurin coupled fluorescence | AID 493160 | inhibition, % at 20 µM;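 active = inhibition above about 35% when tested at 20 µM, limit read from the data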;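 note: plate controls were DMSO wells with enzyme for no effect and DMSO wells lacking enzyme for full effect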
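Test system: Recombinant HKDC1 (HK5) hexokinase enzyme, produced in-house | Input: HKDC1 at 5 µg/mL | Buffer or medium: Tris pH 8.0 buffer with MgCl2, Tween-20, BSA, BME | Schedule: 90 min reaction incubation at room temperature, dark | Technique: Resazurin-to-resorufin fluorescence via G6PDH and diaphorase coupling, 525/613 nm | Controls: DMSO wells with and without enzyme mix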
Scp1 inh – Scp-1 (human) phosphatase inhibition; Recombinant Scp1, phosphopeptide, malachite green phosphate absorbance; inhibition, % at 20 µM; 0.88% of 340,000 active; AID 493091;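 active = inhibition above about 50% at 20 µM, limit read from the data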;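 note: plate controls were DMSO wells with enzyme for no effect and wells lacking enzyme for full effect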
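Test system – truncated SCP-1 phosphatase (76-261aa) · Reagent – Phosphorylated 17-residue peptide substrate · Incubation – 45 min room-temperature reaction, 5 min colour, 30 min stabiliser · Detection – colorimetric phosphate reagent with accelerator and stabiliser, absorbance at 630 nm · Measure – % inhibition at 20 µM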
SUMO1 PPI mod – SUMO1-SIM interaction modulation; 0.33% of 360,000 active; inhibition, % at 20 µM; SUMO1 binding to a labelled peptide, TR-FRET, 1 h; P63165; in the data active = inhibition above about 37%
Target sequence (P63165 whole entry, looked up): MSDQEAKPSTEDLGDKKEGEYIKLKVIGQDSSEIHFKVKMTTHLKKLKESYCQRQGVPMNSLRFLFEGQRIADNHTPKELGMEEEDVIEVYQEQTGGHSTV
STEP conf – STEP (human) phosphatase inhibition, single concentration confirmation; recombinant STEP, OMFP fluorogenic substrate, fluorescence; shares compounds with STEP block; inhibition, % at 20 µM; 32% of 520 active; AID 623866; call rule not given here;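 note: 0% = enzyme with substrate plus DMSO and 100% = substrate without enzyme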
* marks the source's active call; other numbers are inactive results; x = not tested or not shown. The list is not random: actives were taken first. Their share in the collection is about 1.8%.

SMILES	STEP block	DNMT1 block	LMPTP block	HKDC1 inhibitor	Scp1 inh	SUMO1 PPI mod	STEP conf
Cc1cccc(C)c1NC(=S)N(Cc1ccco1)C1CCN(C(C)C)CC1	46.2*	2.5	1.5	-9.7	-4.6	2.6	8.3
COc1ccc(NC(=O)CN2C(=O)COc3ccc(C)cc32)c(OC)c1	72.3*	4.4	-0.5	-7.8	-7.3	1.9	0.1
C/C(N)=N\S(=O)(=O)c1ccc(Cl)cc1	-0.5	3.1	1.0	1.2	0.2	0.0	x
CCc1ccc(NC(=O)Cc2cn(C)c3ccccc23)cc1	44.5*	-0.3	4.5	1.7	-6.0	-0.6	47.6*
C/C(CC(=O)Nc1ccc(C)c(Cl)c1)=N\NC(=O)c1ccccn1	-0.2	-2.4	-1.6	-6.5	-7.4	1.1	x
CCOC(=O)c1cnn(-c2ncnc3sc(C)c(C)c23)c1N	69.6*	-1.4	-0.4	-5.6	-5.6	-4.2	4.9
Oc1ccc(C(=S)N2CCN(Cc3ccccc3)CC2)cc1	61.9*	0.3	1.1	-5.5	3.5	5.8	3.6
Cc1cc(C)c2nc(-c3cccc(Cl)c3)c(C)c(C(=O)N3CCOCC3)c2c1	-2.0	3.2	0.4	2.4	4.7	4.8	x
Cc1ccc(OCCC(=O)OCC(=O)Nc2ccc3c(c2)OCO3)cc1	0.1	-5.4	0.6	-1.9	-6.9	2.9	x
CC(C)CNC(=O)COC(=O)c1c2c(nc3ccccc13)/C(=C\c1cccs1)CC2	0.2	-0.8	5.9	-6.6	7.5	-8.0	x
O=C1C(=O)N(CCCO)C(c2ccc(Br)cc2)/C1=C(\O)c1ccc(Br)cc1 (stereo not drawn)	41.3*	1.3	0.7	4.0	-5.7	-7.6	37.6*
Cn1c(=O)[nH]c(=O)c2c1nc(SCCN1CCCCC1)n2CCCc1ccccc1	80.2*	-0.8	1.0	0.0	-6.7	-0.5	45.6*
O=C(CCN1CCC(c2ccc(Cl)s2)=N1)c1ccc(Cl)s1	58.2*	19.5	11.6	-3.6	-0.8	6.1	-0.7
CC(C)N(C)CCOC(=O)c1ccccc1Br	77.9*	21.5	-1.9	-8.0	-2.5	2.7	-4.3
CN1CCN(C(=S)C(=O)Nc2ccccc2)CC1	40.6*	-2.0	-0.3	-5.5	-1.7	0.1	22.9
COCCN(C(=S)Nc1c(C)cc(C)cc1C)C(C)c1cccnc1 (stereo not drawn)	50.4*	-2.2	1.1	-8.2	-7.3	1.9	20.9*
COc1ccccc1CN(C(=O)CNC(=O)c1ccco1)C(C(=O)NCC1CCCO1)c1ccccc1 (stereo not drawn)	-1.0	0.3	-0.9	-1.9	-5.5	-2.0	x
Nc1c(C(=O)N/N=C/c2ccc([N+](=O)[O-])cc2)cnn1-c1ccccc1	51.7*	4.5	19.2	-2.5	16.8	17.4	23.7
COc1ccc(S(=O)(=O)NCCc2nnc3ccc(SCc4cccnc4)nn23)cc1	1.8	0.2	-1.0	-4.6	-8.1	-0.4	x
COc1ccc(CCNC(=O)CC(C)S(=O)(=O)c2ccc3c(c2)NC(=O)CO3)cc1OC (stereo not drawn)	0.2	-0.5	-0.1	-6.5	-6.9	0.5	x
CC(Nc1nc(-c2ccncc2)nc2ccccc12)c1ccccc1 (stereo not drawn)	0.2	-5.1	15.3	1.5	-6.5	3.1	x
Cc1ccc(CNC(=O)CCS(=O)(=O)c2ccc3c(c2)oc(=O)n3C)cc1	0.6	0.9	-1.3	-0.4	-4.0	-7.5	x
CCC1(c2ccccc2)NC(=O)N(CC(=O)N(C)CC(=O)Nc2cccc(OC)c2)C1=O (stereo not drawn)	-1.5	-1.7	-1.7	-2.4	-3.9	6.3	x
CC1CN(S(=O)(=O)c2cccc(C(=O)OCc3cc(=O)oc4cc(O)ccc34)c2)CC(C)O1 (stereo not drawn)	-2.3	13.8	3.1	7.4	17.5	1.0	x
O=C(NNC(=O)c1ccc(NC(=O)c2ccccc2)cc1)c1ccc(F)cc1	25.2	22.2	48.5	3.5	38.7	21.6	x
SMILES	STEP block	DNMT1 block	LMPTP block	HKDC1 inhibitor	Scp1 inh	SUMO1 PPI mod	STEP conf
Cc1csc2ncc(C(=O)N3CCc4ccccc43)c(=O)n12	-2.0	7.4	-1.0	0.9	-3.9	-6.9	x
CCCNC(=O)CC1C(=O)N(Cc2ccccc2)C(C)c2nc3ccccc3n21 (stereo not drawn)	6.2	1.3	-0.9	-2.5	-6.0	4.6	x
COc1ccc(-c2csc(N3CCC(C(N)=O)(N4CCCCC4)CC3)n2)cc1	71.1*	3.1	0.7	-10.9	-5.2	-4.2	-1.5
O=C(Nn1cnnc1)c1ccc(Br)s1	118.2*	0.0	-1.1	-5.6	1.5	5.1	0.3
COc1cc(Oc2nc(C(F)(F)F)nc3ccccc23)ccc1C=O	-1.8	0.4	1.2	0.6	-16.7	1.1	x
Cn1cc(CC(=O)Nc2cccc(C#N)c2)c2ccccc21	45.5*	-2.4	1.2	2.1	-15.9	1.4	29.9*
COc1cc(=O)[nH]c(SCC(=O)Nc2nc3c(s2)CCCC3)n1	2.2	4.7	-0.5	-11.6	-12.4	5.2	x
COc1ccc(S(=O)(=O)O)cc1P(=O)(c1ccccc1)c1ccccc1	0.3	3.8	0.4	-2.8	3.1	37.0	x
O=C(O)c1cccc(S(=O)(=O)NNc2ccccc2C(F)(F)F)c1	44.4*	9.2	5.8	-3.8	27.7	88.5*	8.8
O=C(CSS(=O)(=O)O)N1CCN(C(=O)c2ccoc2)CC1	77.3*	-0.6	-1.1	-4.8	8.8	2.4	14.4
Cc1ccc2nc(Nc3ccc(F)cc3)c3nncn3c2c1	45.1*	26.5	26.6	-2.5	-13.1	10.1	6.4
COc1ccc(NC(=S)N2CCN(c3ncccn3)CC2)c(OC)c1	85.4*	-0.9	-0.7	-3.0	-10.7	0.7	27.2
CCOC(=O)N1CCN(S(=O)(=O)c2ccc3[nH]cc(C(=O)O)c(=O)c3c2)CC1	7.5	14.2	-2.1	-1.1	7.9	22.0	x
OCCN1CCN(C(=S)c2ccc(Cl)c(Cl)c2)CC1	90.4*	-2.1	0.1	-3.4	-6.0	2.7	60.3*
S=C1NC(C23CC4CC(CC(C4)C2)C3)=CC(c2ccc3c(c2)OCO3)N1 (stereo not drawn)	61.6*	-3.4	1.9	-6.3	-2.5	-5.8	24.8*
CC(C)N(Cc1ccccc1)C(=O)COC(=O)C1CCCCC1	-1.7	-0.9	-1.0	-4.3	-18.1	0.6	x
OCCC1CN(Cc2cnc(-c3ccc(Cl)cc3)nc2)CCN1C1CCCC1 (stereo not drawn)	-1.5	1.1	-1.1	6.7	-9.0	-6.4	x
CCOC(=O)C1CCCN(C(=O)C(CCSC)NC(=O)COc2ccccc2)C1 (stereo not drawn)	-1.5	0.7	0.9	3.2	-1.2	-5.3	x
CN1CCN(C(=S)c2ccc([N+](=O)[O-])cc2)CC1	80.5*	-2.4	0.9	-15.4	-6.7	-23.6	34.5
CC1(C)Cc2c(sc(NC(=O)C(=O)NCCCN3CCOCC3)c2C#N)CO1	68.3*	4.6	-1.1	-4.3	0.2	-4.9	18.6

High-throughput results (PubChem)
